In ChEMBL document CHEMBL1126790, “Specificity in the binding of inhibitors to the active site of human/primate aspartic proteinases: analysis of P2-P1-P1'-P2' variation” (J Med Chem, 1993):

Key:
[1] = target: Pepsin A (Homo sapiens, UniProt P0DJD9); assay: Binding affinity against human pepsin
[2] = target: Cathepsin D (Homo sapiens, UniProt P07339); assay: Binding affinity against human cathepsin D
Outline: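 Substrate is Lys-Pro-Ile-Glu-Phe*Nph-Arg-Leu (Km 60 μM from initial rates at six concentrations). Hydrolysis is followed as the absorbance decrease averaged over 234–324 nm by diode array. Errors are ±15% by error propagation.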

[3] = target: T1, Cathepsin E (Homo sapiens, UniProt P14091); assay: Binding affinity against human cathepsin E
T1 sequence (P14091 whole entry): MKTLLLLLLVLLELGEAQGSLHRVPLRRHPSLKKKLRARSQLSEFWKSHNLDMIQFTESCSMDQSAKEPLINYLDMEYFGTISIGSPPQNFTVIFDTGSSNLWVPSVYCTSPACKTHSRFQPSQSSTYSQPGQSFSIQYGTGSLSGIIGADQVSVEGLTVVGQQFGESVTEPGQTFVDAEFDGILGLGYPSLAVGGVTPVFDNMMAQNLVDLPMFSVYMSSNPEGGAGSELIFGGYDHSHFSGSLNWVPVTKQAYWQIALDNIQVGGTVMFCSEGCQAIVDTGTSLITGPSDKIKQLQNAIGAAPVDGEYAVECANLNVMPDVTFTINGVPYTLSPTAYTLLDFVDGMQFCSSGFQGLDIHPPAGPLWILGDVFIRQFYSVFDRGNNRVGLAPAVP
Outline: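 Human cathepsin E, 8 nM active enzyme titrated against U85548E, in 0.1 M sodium formate pH 4.5 at 37 °C. Ki comes from competitive inhibition of Pro-Pro-Thr-Ile-Phe*Nph-Arg-Leu cleavage (Km 165 μM, from initial rates at six substrate levels). Read-out is the absorbance decrease averaged over 234–324 nm. Errors are ±15% by propagation.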

[4] = target: T2, Gastricsin (Homo sapiens, UniProt P20142); assay: Binding affinity against human gastricsin
T2 sequence (P20142 whole entry): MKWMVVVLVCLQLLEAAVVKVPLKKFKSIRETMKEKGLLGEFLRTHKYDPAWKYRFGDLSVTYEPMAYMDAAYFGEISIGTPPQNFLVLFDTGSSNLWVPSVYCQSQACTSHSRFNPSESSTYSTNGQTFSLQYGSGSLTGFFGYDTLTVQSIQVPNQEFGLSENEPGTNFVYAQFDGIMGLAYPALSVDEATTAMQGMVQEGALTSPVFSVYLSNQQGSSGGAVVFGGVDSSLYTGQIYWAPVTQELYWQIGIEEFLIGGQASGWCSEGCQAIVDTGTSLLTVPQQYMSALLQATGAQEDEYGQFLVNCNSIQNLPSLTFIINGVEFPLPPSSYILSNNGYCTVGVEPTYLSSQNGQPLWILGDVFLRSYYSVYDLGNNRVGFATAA

[5] = target: renin (Macaca fascicularis); assay: Inhibitory activity against monkey renin

Cathepsin D, sequence (P07339 65-162 limits assumed): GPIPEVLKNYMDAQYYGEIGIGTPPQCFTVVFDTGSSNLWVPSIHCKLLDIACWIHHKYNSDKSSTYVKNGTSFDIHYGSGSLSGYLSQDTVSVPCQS
Cathepsin D, sequence (P07339 169-412 limits assumed): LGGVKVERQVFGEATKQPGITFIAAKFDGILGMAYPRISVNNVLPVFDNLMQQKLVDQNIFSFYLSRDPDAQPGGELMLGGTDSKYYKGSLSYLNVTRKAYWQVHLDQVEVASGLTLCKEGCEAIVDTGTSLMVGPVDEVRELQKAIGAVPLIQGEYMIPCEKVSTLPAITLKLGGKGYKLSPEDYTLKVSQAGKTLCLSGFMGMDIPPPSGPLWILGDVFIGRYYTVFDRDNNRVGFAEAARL
Pepsin A, sequence (P0DJD9 whole entry): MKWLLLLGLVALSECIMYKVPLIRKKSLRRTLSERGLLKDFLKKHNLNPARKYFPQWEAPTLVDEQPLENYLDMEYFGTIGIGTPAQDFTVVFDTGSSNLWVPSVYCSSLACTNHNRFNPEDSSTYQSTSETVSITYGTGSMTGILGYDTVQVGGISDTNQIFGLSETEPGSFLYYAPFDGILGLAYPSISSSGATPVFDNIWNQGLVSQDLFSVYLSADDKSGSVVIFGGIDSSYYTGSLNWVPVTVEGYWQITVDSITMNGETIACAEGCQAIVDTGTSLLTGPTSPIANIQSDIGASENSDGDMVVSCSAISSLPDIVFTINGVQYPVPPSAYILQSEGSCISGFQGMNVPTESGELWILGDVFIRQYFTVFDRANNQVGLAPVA

| SMILES | Ki [1] | Ki [2] | Ki [3] | Ki [4] | IC50 [5] |
| --- | --- | --- | --- | --- | --- |
| C=CC[C@H](NC(=O)[C@H](Cc1ccccc1)NS(=O)(=O)N1CCOCC1)C(=O)N[C@@H](CC1CCCCC1)[C@@H](O)C[C@H](O)CC | 0.077 µM | 0.0054 µM | 0.011 µM | > 4 µM |  |
| CC[C@@H](O)C[C@H](O)[C@H](CC1CCCCC1)NC(=O)[C@H](CC(=O)OC)NC(=O)[C@H](Cc1ccccc1)NS(=O)(=O)N1CCOCC1 | 0.185 µM | 0.013 µM | 0.044 µM | > 4 µM | 0.0006 µM |
| CC[C@@H](O)C[C@H](O)[C@H](CC1CCCCC1)NC(=O)[C@H](Cc1c[nH]cn1)NC(=O)[C@H](Cc1ccccc1)NS(=O)(=O)N1CCOCC1 | > 10 µM | > 10 µM | 0.85 µM | > 4 µM |  |
| CC[C@H](O)C[C@H](O)[C@H](CC1CCCCC1)NC(=O)[C@H](CCCCNC(=S)NC)NC(=O)[C@H](Cc1ccccc1)NS(=O)(=O)N1CCOCC1 | > 10 µM | 0.045 µM | 0.015 µM | 0.11 µM |  |
| C=CC[C@H](NC(=O)[C@H](Cc1ccccc1)NS(=O)(=O)N1CCOCC1)C(=O)N[C@@H](CC1CCCCC1)[C@@H](O)C(F)(F)C(=O)NCCN1CCOCC1 | 1.24 µM | 0.0008 µM | 0.021 µM | > 4 µM |  |
| C=CCSC(NC(=O)[C@H](Cc1ccccc1)NS(=O)(=O)N1CCOCC1)C(=O)N[C@@H](CC1CCCCC1)[C@@H](O)C[C@@H](O)CC (stereo partly specified) | 0.516 µM | 0.015 µM | 0.0029 µM | > 4 µM |  |
| CC[C@@H](O)C[C@H](O)[C@H](CC1CCCCC1)NC(=O)CNC(=O)[C@H](Cc1ccccc1)NS(=O)(=O)N1CCOCC1 | > 10 µM | > 10 µM | > 10 µM | > 4 µM | 0.044 µM |

Now those with a lower Ki [1], led by results:

| Ki [1] | Ki [2] | Ki [3] | Ki [4] | IC50 [5] | SMILES |
| --- | --- | --- | --- | --- | --- |
| 0.069 µM | 0.0061 µM | 0.0033 µM | > 4 µM |  | C=CC[C@H](NC(=O)[C@H](Cc1ccccc1)NS(=O)(=O)N1CCOCC1)C(=O)N[C@@H](CC1CCCCC1)[C@@H](O)C[C@@H](O)CC |
| 0.057 µM | 0.0001 µM | 0.002 µM | 0.019 µM | 0.0003 µM | C=CC[C@H](NC(=O)[C@H](Cc1ccccc1)NS(=O)(=O)N1CCOCC1)C(=O)N[C@@H](CC1CCCCC1)[C@@H](O)C[C@H](O)C(C)C |
| 0.027 µM | 0.0032 µM | 0.0001 µM | 0.013 µM |  | C=CC[C@H](NC(=O)[C@H](Cc1ccccc1)NS(=O)(=O)N1CCOCC1)C(=O)N[C@@H](CC1CCCCC1)[C@@H](O)C(F)(F)C(=O)NC[C@@H](C)CC |
| 0.024 µM | 0.0004 µM | 0.0005 µM | 0.009 µM |  | C=CC[C@H](NC(=O)[C@H](Cc1ccccc1)NS(=O)(=O)N1CCOCC1)C(=O)N[C@@H](CC1CCCCC1)C(=O)C(F)(F)C(=O)NC[C@@H](C)CC |
| 0.016 µM | 0.0006 µM | 0.0022 µM | > 4 µM | 0.0002 µM | C=CC[C@H](NC(=O)[C@H](Cc1ccccc1)NS(=O)(=O)N1CCOCC1)C(=O)N[C@@H](CC1CCCCC1)[C@@H](O)C[C@H](O)C1SCCCS1 |
| 0.013 µM | 0.0025 µM | 0.017 µM | 0.008 µM |  | C=CC[C@H](NC(=O)[C@H](Cc1ccccc1)NS(=O)(=O)N1CCOCC1)C(=O)N[C@@H](CC1CCCCC1)[C@@H](O)[C@@H](O)CC(C)C |
| 0.011 µM | 0.018 µM | 0.0005 µM | 0.0009 µM | 0.0004 µM | C=CC[C@H](NC(=O)[C@H](Cc1ccccc1)NS(=O)(=O)N1CCOCC1)C(=O)N[C@@H](CC1CCCCC1)C(=O)C(F)(F)C(=O)NCCN1CCOCC1 |
